This is an account of results in ChEMBL document CHEMBL1145627, “E-ring-modified 7-oxyiminomethyl camptothecins: Synthesis and preliminary in vitro and in vivo biological evaluation” (Bioorg Med Chem Lett, 2008).

For series [1], the system named is NCI-H460. Put plainly: Antiproliferative activity against human H460 cells after 1 hr of drug exposure measured after 72 hrs. In kind it is functional, cell-based. The method, boiled down:
(§1)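 Growth inhibition after 1-h drug exposure; IC50 is the concentration giving 50% reduction of cell growth versus untreated controls. Values are means ± SD from at least three experiments.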

For series [2], the system named is HT-29. Put plainly: Antiproliferative activity against human HT29 cells after 1 hr of drug exposure measured after 72 hrs. In kind it is functional, cell-based. The essentials: as §1
In series [3] the test system is HT-29. Put plainly: Antiproliferative activity against BCRP overexpressing mitoxantrone-resistant human HT29 cells after 1 hr of drug exposure measured after 72 hrs. In kind it is functional, cell-based. The essentials: as §1
Series [4] has as its system HT-29. The series can be described thus: Resistant index, ratio of IC50 for BCRP overexpressing mitoxantrone-resistant human HT29 cells to IC50 for human HT29 cells. In kind it is functional. The method, boiled down:
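Resistance index in HT29/mit, the BCRP-overexpressing subline. IC50 values come from the 1-h exposure growth inhibition assay, as 50% growth reduction versus untreated controls.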

The subject of series [5] is PANC-1. The series can be described thus: Antitumor activity against human Panc1 cells xenografted athymic mouse assessed as inhibition of tumor volume at 400 mg/kg, po administered in q4dx4 schedule. In kind it is functional. The method, boiled down:
(§2)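 Human tumor xenografts (CoBa colon, MKN-28 gastric, Panc-1 pancreatic) grown subcutaneously in mice. Drug given orally on an intermittent q4dx4 schedule. Read-out is % tumor volume inhibition in treated versus control mice. Complete responses were scored as tumor disappearance lasting at least ten days.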
Background: A xenograft is tissue or cells of one species grown in another, often human tumour cells in immunodeficient mice.

In series [6] the test system is Mus musculus. The series can be described thus: Toxicity in human Panc1 cells xenografted athymic mouse assessed as survival at 400 mg/kg, po administered in q4dx4 schedule. As to conditions: in vivo. In kind it is organism-based, PANC-1. Details: route oral. The essentials: (§3)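 Mice carried subcutaneous human tumor xenografts (CoBa, MKN-28 or Panc-1). They were dosed orally on an intermittent q4dx4 schedule, which was also used to set the maximum tolerated dose. Toxicity was scored as lethal toxicity, given as dead/treated mice. Drug-induced % body weight loss was also recorded.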

Series [7] has as its system Mus musculus. The series can be described thus: Toxicity in human CoBa cells xenografted athymic mouse assessed as survival at 50 mg/kg, iv administered in q4dx4 schedule. Set-up: dose 50 mg/kg, route intravenous. The format is organism-based. As to conditions: in vivo.
Series [8] in a line: Antitumor activity against human CoBa cells xenografted in athymic mouse assessed as inhibition of tumor volume at 50 mg/kg, iv administered in q4dx4 schedule.
Series [9] concerns MKN-28. Put plainly: Antitumor activity against human MKN28 cells xenografted athymic mouse assessed as inhibition of tumor volume at 8 mg/kg, po administered in q4dx4 schedule. In kind it is functional. The method, boiled down: as §2
Series [10] relates to Mus musculus. Put plainly: Toxicity in human MKN28 cells xenografted athymic mouse assessed as loss of body weight at 8 mg/kg, po administered in q4dx4 schedule. The format is organism-based, MKN-28. Details: dose 8 mg/kg, route oral. The note with it: in vivo. The method, boiled down:
(§4)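 Oral dosing on an intermittent q4dx4 schedule in mice bearing MKN-28 gastric carcinoma xenografts. Tumor volume inhibition % is relative to controls. Body weight loss % is the loss induced by drug treatment.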

In series [11] the test system is Mus musculus. Put plainly: Toxicity in human MKN28 cells xenografted athymic mouse assessed as survival at 8 mg/kg, po administered in q4dx4 schedule. In kind it is organism-based, MKN-28. Set-up: dose 8 mg/kg, route oral. As to conditions: in vivo. The essentials: as §3
Series [12] has as its system MKN-28. Put plainly: Antitumor activity against human MKN28 cells xenografted athymic mouse assessed as inhibition of tumor volume at 16 mg/kg, po administered in q4dx4 schedule. The format is functional. The method, boiled down:
as §2

The subject of series [13] is Mus musculus. Put plainly: Toxicity in human MKN28 cells xenografted athymic mouse assessed as loss of body weight at 16 mg/kg, po administered in q4dx4 schedule. The format is organism-based, MKN-28. Set-up: dose 16 mg/kg, route oral. The note with it: in vivo. The method, boiled down:
as §4

Series [14] relates to Mus musculus. The series can be described thus: Toxicity in human MKN28 cells xenografted athymic mouse assessed as survival at 16 mg/kg, po administered in q4dx4 schedule. The note with it: in vivo. Details: dose 16 mg/kg, route oral. In kind it is organism-based, MKN-28. The method, boiled down: as §3
Series [15] has as its system MKN-28. The series can be described thus: Antitumor activity against human MKN28 cells xenografted athymic mouse assessed as inhibition of tumor volume at 4 mg/kg, po administered in q4dx4 schedule. The format is functional. The method, boiled down:
as §2

The test system of series [16] is Mus musculus. The series can be described thus: Toxicity in human MKN28 cells xenografted athymic mouse assessed as loss of body weight at 4 mg/kg, po administered in q4dx4 schedule. The format is organism-based, MKN-28. Set-up: dose 4 mg/kg, route oral. As to conditions: in vivo. The essentials:
as §4

The test system of series [17] is Mus musculus. The series can be described thus: Toxicity in human MKN28 cells xenografted athymic mouse assessed as survival at 4 mg/kg, po administered in q4dx4 schedule. The format is organism-based, MKN-28. Set-up: dose 4 mg/kg, route oral. The note with it: in vivo. The method, boiled down: as §3
In series [18] the test system is NCI-H460. Put plainly: Antiproliferative activity against human H460 cells after 2 hrs of drug exposure measured after 72 hrs. The format is functional, cell-based. The method, boiled down: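 Growth inhibition with IC50 taken after 2-h drug exposure, as the concentration giving 50% reduction of cell growth versus untreated controls.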

Molecules are shown by their SMILES.

By IC50 is commonly meant the concentration at which inhibition is half-maximal. A higher IC50 goes with weaker potency. The inhibition in vivo is the drop in the measured response relative to a control, in per cent.

As for `CC[C@@]1(O)C(=O)OCc2c1cc1n(c2=O)Cc2c-1nc1ccccc1c2/C=N/OCc1ccccc1`, the half-maximal inhibitory concentration (IC50) in [1] is 30 nM; in series [2], 56 nM; in series [3] it was 42 nM. Besides, the “Ratio IC50” value in series [4] worked out at 0.75.

For the compound `CC[C@@]1(O)OC(=O)c2c1cc1n(c2=O)Cc2c-1nc1ccccc1c2/C=N/OC(C)(C)C`, the values for the LCK in series [5] and in series [8] were 1.6 and 1.1, respectively. In addition, the Activity result in [6] and in [7] was “Non-toxic” each time.

In the case of `CCC1(O)CC(=O)OCc2c1cc1n(c2=O)Cc2c-1nc1ccccc1c2/C=N/OCc1ccccc1` (stereo unspecified), the LCK in [9] worked out at 0.4; in series [12], 0.2; in [15], 0. For the same compound, the inhibition in vivo at 8 mg/kg in series [9] (Mus musculus, MKN-28) worked out at 60%. Besides, the Activity in series [10] is listed as 6%; in [11], “Non-toxic”; in series [13] it was 0%; in [14], “Non-toxic”; in series [16], 0%; in [17] it was “Non-toxic”. Further, the inhibition in vivo at 16 mg/kg in series [12] (Mus musculus, MKN-28) came out at 47%. In addition, the results for the IC50 in [1], in series [2] and in series [3] were 15 nM, 17 nM and 350 nM, respectively. In addition, the “Ratio IC50” value in [4] came out at 20. Besides, the inhibition in vivo at 4 mg/kg in [15] (Mus musculus, MKN-28) is 17%.

The compound `CC[C@@]1(O)CC(=O)OCc2c1cc1n(c2=O)Cc2c-1nc1ccccc1c2/C=N/OC(C)(C)C` had a half-inhibitory concentration (IC50) in [18] of 1.8 nM.

In the case of `CC[C@]1(O)CC(=O)OCc2c1cc1n(c2=O)Cc2c-1nc1ccccc1c2/C=N/OC(C)(C)C`, in series [18], the IC50 is over 200 nM.
